Results reported in ChEMBL document CHEMBL1121361, “Studies on the synthesis of chemotherapeutics. 10. Synthesis and antitumor activity of N-acyl- and N-(alkoxycarbonyl)-5-fluorouracil derivatives” (1980).

Experiments:
P388 [1] = assay: Percentage change in median survival time of P388 (leukemia) inoculated female mice following 100 mg/kg p.o.; conditions: route oral
P388 [2] = assay: Percentage change in median survival time of P388 (leukemia) inoculated female mice following 25 mg/kg p.o.; conditions: route oral
Mus musculus [3] = assay: Antitumor activity against P-388 Leukemia in female BDF1 mice expressed as percent T/C at dose 12.5 mg/kg; type: functional
How it was run: (§1)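 P-388 leukemia, 10⁶ cells implanted ip in BDF₁ mice, five per group. Test agents dissolved or suspended in 0.3% CMC-Na and dosed orally once daily for 9 days, beginning 1 day after implantation. Activity expressed as treated/control ratio of median survival time.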

Mus musculus [4] = assay: Antitumor activity against P-388 Leukemia in female BDF1 mice expressed as percent T/C at dose 50 mg/kg; type: functional
How it was run: as §1

P388 [5] = assay: Percentage change in median survival time of P388 (leukemia) inoculated female mice following 200 mg/kg p.o.; conditions: route oral
Mus musculus [6] = assay: Antitumor activity against Meth A cells in female Balb/c mice expressed as percent T/C at dose 50 mg/kg
Mus musculus [7] = assay: Antitumor activity against L-1210 in female BDF1 mice expressed as percent T/C at dose 300 mg/kg; type: functional
How it was run: (§2)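 L-1210 leukemia, 10⁶ cells implanted ip into BDF₁ mice (five females per group, 17–23 g). Compound dissolved or suspended in 0.3% CMC-Na, given orally once daily for 5 days starting 1 day after implantation. Activity taken as the ratio of median survival time, treated vs control.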

Mus musculus [8] = assay: Antitumor activity against MH 134 cells in female C3H mice expressed as percent T/C at dose 200 mg/kg
Mus musculus [9] = assay: Antitumor activity against Meth A cells in female Balb/c mice expressed as percent T/C at dose 200 mg/kg
Mus musculus [10] = assay: Antitumor activity against MH 134 cells in female C3H mice expressed as percent T/C at dose 100 mg/kg
Mus musculus [11] = assay: Antitumor activity against L-1210 in female BDF1 mice expressed as percent T/C at dose 100 mg/kg; type: functional
How it was run: as §2

Mus musculus [12] = assay: Antitumor activity against MH 134 cells in female C3H mice expressed as percent T/C at dose 50 mg/kg
Mus musculus [13] = assay: Antitumor activity against L-1210 in female BDF1 mice expressed as percent T/C at dose 50 mg/kg; type: functional
How it was run: as §2

Mus musculus [14] = assay: Antitumor activity against L-1210 in female BDF1 mice expressed as percent T/C at dose 200 mg/kg; type: functional
How it was run: as §2

Mus musculus [15] = assay: Antitumor activity against Meth A cells in female Balb/c mice expressed as percent T/C at dose 100 mg/kg
Mus musculus [16] = assay: Antitumor activity against L-1210 cells in female BDF1 mice expressed as percent T/C at dose 100 mg/kg; type: functional
How it was run: as §2

Mus musculus [17] = assay: Antitumor activity against MH 134 cells in female C3H mice expressed as percent T/C at dose 200 mg/kg; remark: listed apart in the source
Mus musculus [18] = assay: Antitumor activity against L-1210 cells in female BDF1 mice expressed as percent T/C at dose 50 mg/kg; type: functional
How it was run: as §2

Mus musculus [19] = assay: Antitumor activity against L-1210 cells in female BDF1 mice expressed as percent T/C at dose 200 mg/kg; type: functional
How it was run: as §2

Mus musculus [20] = assay: Antitumor activity against MH 134 cells in female C3H mice expressed as percent T/C at dose 50 mg/kg; remark: listed apart in the source
Mus musculus [21] = assay: Antitumor activity against L-1210 cells in female BDF1 mice expressed as percent T/C at dose 300 mg/kg; type: functional
How it was run: as §2

Mus musculus [22] = assay: Antitumor activity against MH 134 cells in female C3H mice expressed as percent T/C at dose 100 mg/kg; remark: listed apart in the source
P388 [23] = assay: Percentage change in median survival time of P388 (leukemia) inoculated female mice following 30 mg/kg p.o.; conditions: route oral

Row | Structure (SMILES) | T/C (P388 [1]) [%] | T/C (P388 [2]) [%] | T/C (Mus musculus [4]) [%] | T/C (P388 [5]) [%] | also measured
1 | CC(=O)n1cc(F)c(=O)n(C(C)=O)c1=O | 86 | 112 | 103 |  | T/C (Mus musculus [3]): 103%
2 | CCOC(=O)n1cc(F)c(=O)n(C(C)=O)c1=O | 59 | 103 | 115 |  | T/C (Mus musculus [3]): 94%
3 | CCC(=O)n1cc(F)c(=O)n(C(=O)c2ccccc2)c1=O | 130 | 110 | 119 | 90 | 
4 | CCOC(=O)n1cc(F)c(=O)n(C(=O)CC)c1=O | 82 | 105 | 112 | 52 | 
5 | O=C(OCc1ccccc1)n1c(=O)[nH]cc(F)c1=O | 110 |  | 101 | 96 | 
6 | CCCCCCC(=O)n1c(=O)c(F)cn(C(=O)OCC)c1=O | 118 | 110 | 119 | 74 | 
7 | Cc1ccccc1C(=O)n1c(=O)c(F)cn(C(=O)O[C@H]2CCC3(C)C(=CCC4[C@@H]3CCC3(C)[C@@H](C(C)CCCC(C)C)CC[C@@H]43)C2)c1=O (stereo partly specified) | 100 |  | 98 | 112 | 
8 | O=c1[nH]c(=O)n(C2CCCO2)cc1F (stereo unspecified) [TEGAFUR] | 136 | 115 | 104 | 106 | T/C (Mus musculus [6]): 82%; T/C (Mus musculus [7]): 102%; T/C (Mus musculus [8]): 57%; T/C (Mus musculus [9]): 19%; T/C (Mus musculus [3]): 111%; T/C (Mus musculus [10]): 58%; T/C (Mus musculus [11]): 124%; T/C (Mus musculus [12]): 70%; T/C (Mus musculus [13]): 110%; T/C (Mus musculus [14]): 143%; T/C (Mus musculus [15]): 53%
9 | CC(=O)n1cc(F)c(=O)n(C(=O)c2ccccc2C)c1=O | 151 | 121 | 111 | 121 | T/C (Mus musculus [6]): 71%; T/C (Mus musculus [16]): 128%; T/C (Mus musculus [17]): 25%; T/C (Mus musculus [18]): 110%; T/C (Mus musculus [9]): 32%; T/C (Mus musculus [19]): 136%; T/C (Mus musculus [20]): 61%; T/C (Mus musculus [21]): 167%; T/C (Mus musculus [15]): 58%; T/C (Mus musculus [22]): 43%
10 | CCC(=O)n1cc(F)c(=O)n(C(=O)c2ccccc2C)c1=O | 136 | 103 | 112 | 138 | 
11 | CCCCCCOC(=O)n1cc(F)c(=O)n(C(=O)c2ccccc2C)c1=O | 96 | 100 | 106 | 147 | 
12 | CCOC(=O)n1cc(F)c(=O)n(C(=O)c2ccccc2C)c1=O | 127 | 112 | 125 | 164 | 
13 | Cc1ccccc1C(=O)n1c(=O)c(F)cn(C(=O)Oc2ccccc2)c1=O | 129 | 100 | 106 | 135 | 
14 | CC(=O)n1cc(F)c(=O)n(C(=O)OCc2ccccc2)c1=O | 116 |  | 105 | 112 | 
15 | Cc1ccccc1C(=O)n1c(=O)c(F)cn(C(=O)OCc2ccccc2)c1=O | 125 |  | 108 | 110 | 
16 | CC(=O)n1c(=O)c(F)cn(C(=O)c2ccccc2C)c1=O | 108 | 97 | 114 |  | T/C (Mus musculus [3]): 111%
17 | CCOC(=O)n1cc(F)c(=O)n(C(=O)c2ccccc2)c1=O | 123 | 103 | 116 | 83 | 
18 | COC(=O)n1cc(F)c(=O)n(C(=O)c2ccccc2C)c1=O | 138 | 101 | 112 | 142 | 
19 | O=C(Oc1ccccc1)n1cc(F)c(=O)n(C(=O)c2ccccc2)c1=O | 119 | 99 | 112 | 107 | 
20 | O=C(Oc1ccccc1)n1c(=O)[nH]cc(F)c1=O | 83 | 112 | 101 |  | T/C (Mus musculus [3]): 97%
21 | O=c1[nH]cc(F)c(=O)[nH]1 [FLUOROURACIL] |  | 135 | 76 |  | T/C (Mus musculus [3]): 127%
22 | CC(=O)n1cc(F)c(=O)n(C(=O)c2ccccc2)c1=O | 144 | 108 | 116 | 99 | 
23 | Cc1ccccc1C(=O)n1c(=O)c(F)cn(C(=O)C(C)C)c1=O | 116 | 110 | 112 | 169 | 
24 | Cc1ccccc1C(=O)n1c(=O)[nH]cc(F)c1=O | 103 |  | 127 |  | T/C (P388 [23]): 124%
